Assay results published in paper PMC3134314 (ACS chemical neuroscience, 2011).
Several values for one entry are separate records, joined by “and”; a condition that tells them apart may be missing. Equal values may be shown once. Read-outs that look alike come from different tables or passages of the source.

Legend:
[1] = test system: voltage-gated Na+ channels in CAD cells; assay: Frequency; type: cell-based; conditions: 10 Hz; for Pulse in the train at which use-dependent block was first observed: 30-pulse train
Procedure, shortened: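 CAD cells were whole-cell clamped at −80 mV and given a train of 30 pulses (20 ms to −10 mV) at 10 Hz, with test compound (100, 8.5 or 15 μM) or control. Available current was the peak at pulse N divided by the pulse 1 peak. 5–7 cells per condition, averaged ± SEM.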

[2] = test system: voltage-gated Na+ channels in CAD cells; assay: Development of inhibition/slow inactivation of Na+ currents in CAD cells; type: cell-based; conditions: vehicle 0.52 ± 0.09
[3] = test system: voltage-gated Na+ channels in CAD cells; assay: Recovery of Na+ channels from inactivation/block in CAD cells; type: cell-based; conditions: vs control
Procedure, shortened: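 CAD cells under whole-cell clamp, test compound (100, 8.5 or 15 μM) or control. Cells were held at −120 mV and depolarized to 0 mV, for 5 s (slow inactivation) or a 10 ms prepulse. They were then returned to −120 mV for a variable recovery interval before a test step to 0 mV. Sweeps ran at 0.5 Hz for short recoveries and slower for longer ones.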

[4] = test system: voltage-gated Na+ channels in CAD cells; conditions: 30 μM; cited from earlier work
[5] = test system: voltage-gated Na+ channels in CAD cells; conditions: earlier study; cited from earlier work
[6] = test system: formalin-induced pain, chronic (late-phase) inflammatory pain; assay: Formalin-induced pain model; type: in vivo; conditions: mouse, i.p., the lower the percent the more effective the compound
[7] = test system: tibial-nerve injury (TNI) mechanical hypersensitivity; assay: Tibial-nerve injury; type: in vivo, Sprague–Dawley rats; conditions: rats, 10 mg/kg i.p.
[8] = test system: voltage-gated Na+ channels in CAD cells; type: cell-based
Procedure, shortened: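 Steady-state fast inactivation in whole-cell clamped CAD cells used a 500 ms conditioning pulse. Test compound ranged 0.3–500 μM; control was DMSO vehicle. Recordings were taken 3–4 min after break-in and compared with drug-free cells. V1/2 and k came from single Boltzmann fits of each recording, averaged as mean ± SEM. n = 7 for V1/2, n = 6 for τinact. Student's t-test vs DMSO.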

[9] = test system: voltage-gated Na+ channels in CAD cells; type: cell-based; conditions: for Maximal fraction of current unavailable by depolarization: 20 mV, control 0.42 ± 0.02
[10] = test system: site 2 sodium channel; assay: Site 2 sodium channel binding; conditions: 10 μM, Cerep, data not shown
[11] = test system: E18 rat cortical neurons; assay: KCl-induced Ca2+ influx, Fura-2 imaging; type: cell-based; conditions: 100 μM, 46.5 mM KCl

COC[C@@H](NC(C)=O)C(=O)NCc1ccccc1 [(R)-4, Lacosamide, reference compound]
Peak current lower than control at the last pulse (pulse 30) ([1]; 100 μM): ~ 9%
Pulse in the train at which use-dependent block was first observed ([1]; 100 μM): ~19 pulse
Fraction of current available at 8 s prepulse duration ([2]; 100 μM): 0.32 ± 0.01
Time course of recovery from the 10-ms depolarization ([3]; 100 μM): not different from control
Recovery kinetics after 5 s depolarization (slow inactivation induced) ([3]; 100 μM, significant between 100–512 ms): slowed recovery kinetics
Shift in V1/2 of fast inactivation [4]: 0.7 mV
Inhibition of peak Na+ currents [5]: ~ 40%

COC[C@@H](NC(C)=O)C(=O)NCc1ccc(OCc2cccc(F)c2)cc1 [(R)-7]
Peak current lower than control at the last pulse (pulse 30) ([1]; 8.5 μM): 40%
Pulse in the train at which use-dependent block was first observed ([1]; 8.5 μM): 3 pulse
Fraction of current available at 8 s prepulse duration ([2]; 8.5 μM): 0.20 ± 0.04
Time course of recovery from the 10-ms depolarization ([3]; 8.5 μM): slight slowing
Recovery kinetics after 5 s depolarization (slow inactivation induced) ([3]; 8.5 μM, significant between 100 ms to 2 s): slowed recovery kinetics
Protection vs control, chronic (late-phase) inflammatory pain ([6]; 15 mg/kg): 44%
Reversal of tactile hypersensitivity ([7]; 14 days after TNI, 1 hour after administration): ~ 90%
Mechanical withdrawal thresholds 24 hours after injection ([7]; four weeks after TNI, 24 hours): returned to pre-drug levels
Time constant for inactivation (τinact) ([8]; 0.3 μM, DMSO 1.32 ± 0.12 ms): 0.73 ± 0.05 ms
Shift in V1/2 of fast inactivation in the hyperpolarizing direction ([8]; 30 μM): ~ 21.4 mV and 21.4 mV
V1/2 value for fast inactivation ([8]; 30 μM, DMSO −63.2 ± 0.9 mV): −84.6 ± 1.2 mV
Fraction of current available at −50 mV ([9]; 30 μM, vs cells without drug): significantly decreased the fraction of current available
Maximal fraction of current unavailable by depolarization ([9]; 30 μM): 0.91 ± 0.01

COC[C@@H](NC(C)=O)C(=O)NCc1ccc(COc2ccccc2F)cc1 [(R)-10]
Displacement, site 2 sodium channel binding [10]: 31–46%
Shift in V1/2 of fast inactivation in the hyperpolarizing direction ([8]; 100 μM): 17.6 mV
Fold lower IC50 for slow inactivation compared with (R)-4 (85 μM) [9]: 16 fold
Maximal fraction of current unavailable by depolarization ([9]; 100 μM): 0.90 ± 0.007

COC[C@@H](NC(C)=O)C(=O)NCc1ccc(-c2cccc(F)c2)cc1 [(R)-11]
Peak current lower than control at the last pulse (pulse 30) ([1]; 15 μM): 45%
Pulse in the train at which use-dependent block was first observed ([1]; 15 μM): 3 pulse
Fraction of current available at 8 s prepulse duration ([2]; 15 μM): 0.12 ± 0.04
Time course of recovery from the 10-ms depolarization ([3]; 15 μM): not different from control
Recovery kinetics after 5 s depolarization (slow inactivation induced) ([3]; 15 μM, significant between 100 ms to 2 s): slowed recovery kinetics
Protection vs control, chronic (late-phase) inflammatory pain ([6]; 12 mg/kg): 97%
Displacement, site 2 sodium channel binding [10]: 31–46%
Shift in V1/2 of fast inactivation in the hyperpolarizing direction ([8]; 30 μM): 8.0 mV
Maximal fraction of current unavailable by depolarization ([9]; 30 μM): 0.94 ± 0.004

COC[C@H](NC(C)=O)C(=O)NCc1ccccc1 [(S)-4]
Inhibition of Ca2+ amplitude (KCl-induced Ca2+ influx) [11]: 13.74 ± 1.26%
Inhibition of peak Na+ currents [5]: no inhibition

COC[C@H](NC(C)=O)C(=O)NCc1ccc(OCc2cccc(F)c2)cc1 [(S)-7]
Shift in V1/2 of fast inactivation in the hyperpolarizing direction ([8]; 500 μM): 19.9 mV
Fraction of current available at −50 mV ([9]; 500 μM (highest dose)): reduced the available current but not to the extent observed with (R)-7
Potential above which (more depolarized) slow inactivation was observed ([9]; 5 s conditioning prepulses): > −80 mV
Maximal fraction of current unavailable by depolarization ([9]; 500 μM): 0.76 ± 0.02
